Results reported in article PMC12393413 (bioRxiv, 2025).

How the values were obtained:
MDA-MB-468 cells = assay: Western blot analysis of UPR / PERK-eIF2α-ATF4 pathway proteins; format: cell-based, human; details: for baseline phosphorylation of PERK and eIF2α, inhibitor alone: Western blot; for effect on DH20931-induced accumulation of ATF4 protein / effect on DH20931-induced phosphorylation of PERK and eIF2α: co-treatment with DH20931, Western blot
Procedure, shortened: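 Treatment lasted 24 h at 0, 2.5, 5, 10 or 20 μM test compound. Western blots were developed with BCIP/NBT substrate. Bands were quantified by densitometry and normalized to a loading control such as β-actin.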

4T1-CERS2^+/+ cells = assay: Mitochondrial Ca2+ by Rhod-2 AM confocal microscopy; format: cell-based, mouse; details: 6 h
Procedure, shortened: (§1)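 Cells were seeded on glass-bottom dishes and grown overnight to ~70% confluence, in triplicate. Exposure was 6 h to test compound (5 or 10 μM) or thapsigargin (1 or 2 μM) as ER Ca2+-depletion control. Cells were rinsed in HBSS and co-loaded 20 min at 37°C with 1 μM Mag-Fluo-4 AM (ER Ca2+) and 100 nM Rhod-2 AM (mitochondrial Ca2+).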

4T1-CERS2^−/− cells = assay: as above; format: cell-based, mouse; details: 6 h
Procedure, shortened: as §1

| SMILES | baseline phosphorylation of PERK and eIF2α, inhibitor alone (MDA-MB-468 cells) | effect on DH20931-induced accumulation of ATF4 protein (MDA-MB-468 cells) | effect on DH20931-induced phosphorylation of PERK and eIF2α (MDA-MB-468 cells) | mitochondrial Ca2+ levels (4T1-CERS2^+/+ cells) | mitochondrial Ca2+ increase in the absence of CerS2 (4T1-CERS2^−/− cells) |
| --- | --- | --- | --- | --- | --- |
| Cc1ccc2cc(-c3c(C)ccc(C(=O)c4c(-c5ccccc5)n(C)n(-c5ccccc5)c4=O)c3N)ccc2n1 [AMG44] | decrease in the baseline phosphorylation levels of both PERK and eIF2α | attenuated the DH20931-induced accumulation of ATF4 protein | markedly diminished it | – | – |
| Cn1cc(-c2ccc3c(c2)CCN3C(=O)Cc2cccc(C(F)(F)F)c2)c2c(N)ncnc21 [GSK2606414] | decrease in the baseline phosphorylation levels of both PERK and eIF2α | attenuated the DH20931-induced accumulation of ATF4 protein | did not affect the DH20931-induced phosphorylation | – | – |
| C/C=C(/C)C(=O)O[C@H]1C(C)=C2[C@H]([C@@H]1OC(=O)CCCCCCC)[C@@](C)(OC(C)=O)C[C@H](OC(=O)CCC)[C@@]1(O)[C@H]2OC(=O)[C@@]1(C)O [Tg, thapsigargin] | – | – | – | increase in mitochondrial Ca^2+ levels | completely abolished |
